# Measured values pooled from the literature.
# Protocols differ between the studies behind these lines.
# Target: 5-hydroxytryptamine receptor 2A (HTR2A, Homo sapiens, UniProt P28223)
# Tested at: 10 µM
SMILES,test,endpoint,value
Clc1ccc2c(C3CCN(CCc4c[nH]c5ccccc45)CC3)c[nH]c2c1,"ligand displacement, radioligand",inhibition,99%
COCCN(CCOC)C(=O)[C@@]12C[C@@H]1[C@@H](n1cnc3c(NC(C4CC4)C4CC4)nc(Cl)nc31)[C@H](O)[C@@H]2O,"ligand displacement, radioligand",inhibition,0%
Nc1c(C(=O)NCc2ccc(C(=O)NCCCC3CCCCC3)cc2)cnn1-c1ccccc1,ligand displacement,inhibition,23.7%
CSC[C@@]12C[C@@H]1[C@@H](n1cnc3c(NC(C4CC4)C4CC4)nc(I)nc31)[C@H](O)[C@@H]2O,"ligand displacement, radioligand",inhibition,24%
CCN(CC)CCCC[C@H](NC(=O)[C@H](CC(C)C)NC(=O)[C@H](C)NC(=O)[C@H](Cc1ccccc1)NC(=O)c1ccc(C(C)(C)C)cc1)C(=O)N[C@@H](CO)C(=O)OC,"ligand displacement, radioligand",inhibition,39%
COCc1c(-c2cc3cc(C)cc(OC)c3s2)c2c(N)ncnn2c1CN1CCNC(=O)C1,"ligand displacement, radioligand",inhibition,23%
COCCN(CCOC)C(=O)[C@@]12C[C@@H]1[C@@H](n1cnc3c(N)nc(Cl)nc31)[C@H](O)[C@@H]2O,"ligand displacement, radioligand",inhibition,3%
Nc1ncc(-c2nc(N3CCOCC3)nc(N3CCOCC3)n2)c(C(F)F)n1,"cell-free assay, radioligand",remaining signal,98.1%
CCc1ccccc1C(=O)Nc1n[nH]c2c(C)c(F)c(C3C(C#N)=C(C)N(C)C(C)=C3C#N)cc12,ligand displacement,inhibition,14.8%
COc1cc2c3c(c1OC)-c1cc4c(cc1CC3N(C)CC2)OCO4 (racemic),"ligand displacement, radioligand",inhibition,89.3%
